Efflux pump inh – inhibitors of Candida antifungal efflux pumps expressed in yeast; 0.44% of 330,000 active; S. cerevisiae Candida pump triplex, Nile Red efflux; AID 485275; inhibition, % at 10 µM;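 active = plate passing quality check with inhibition over a set limit, or well fluorescence over plate mean plus 4 SD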;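 note: Nile Red retained in pooled yeast measured as flow cytometry median fluorescence; 0% = buffer negative control and 100% = Enniatin B positive control; higher means more Nile Red kept so more efflux inhibition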
Rtt109 HAT inh – blocks Candida albicans Rtt109/Vps75 acetyltransferase activity | Q5AAJ8 | purified Rtt109/Vps75, ThioGlo CoA-SH fluorescence, 4 h | inhibition, % at 34.9 µM | 0.16% of 330,000 active | AID 540336;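 active = inhibition of at least 50% in every replicate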
FGF22 binding – binders of recombinant human FGF22 by thermal shift | SYPRO orange fluorescence; percent of sucrose octasulfate shift, DMSO zero | activity (Tm shift, normalised), % at 9.99 µM | 1.5% of 340,000 active | AID 651658;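 active = mean Tm shift, scaled 0 neutral to 100 positive control, at about 1.3% or above, every replicate too, limit read from the data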
Target sequence (Q9HCT0 whole entry, looked up): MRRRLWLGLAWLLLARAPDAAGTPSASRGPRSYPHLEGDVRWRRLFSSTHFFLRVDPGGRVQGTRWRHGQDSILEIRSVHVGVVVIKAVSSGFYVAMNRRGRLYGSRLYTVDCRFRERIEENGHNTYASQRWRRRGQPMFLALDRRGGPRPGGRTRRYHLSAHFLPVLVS
ASAP1 inh – blocks human ASAP1-stimulated Arf1 GTP hydrolysis; Q9ULH1; GDP FP detection; inhibition, % at 16.5 µM; 0.19% of 360,000 active; AID 624377; in the data active = inhibition above about 25%;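 note: 0% = vehicle with enzyme and substrate and 100% = no enzyme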
ARFGAP1 inh – inhibitors of rat ARFGAP1. inhibition, % at 16.5 µM. Q62848. AID 651572. Arfgap1-stimulated ARF1 GTP hydrolysis, GDP FP detection. 0.26% of 360,000 active;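 active = inhibition above a per-plate limit, mean inhibition of low control wells plus 3 SD, cut at about 25% in these data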;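 note: 0% = DMSO wells with enzyme and 100% = wells lacking Arfgap1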
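Assay system: purified rat His6-Arfgap1 residues 1-136 (GAP domain); Reagent: human Δ17 ARF1 bound to GTP; Dosing: 16.5 µM single point, 1.26% DMSO; Times: GTP hydrolysis reaction 2 h at 25 °C; Signal: FP, GDP Alexa 633 tracer displaced from anti-GDP antibody, 620/688 nm; Measure: % inhibition from polarization.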
ARFGAP1 inh conf – rat ARFGAP1 inhibition, confirmed; shares compounds with ARFGAP1 inh; ARFGAP1-stimulated ARF1 GTP hydrolysis, GDP tracer FP; inhibition, % at 16.5 µM; 30% of 890 active; AID 651608;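 active = average inhibition over triplicates above the hit cutoff set in the earlier primary screen, cut at about 25% in these data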;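 note: 0% = Arfgap1 plus ARF1-GTP with DMSO and 100% = wells lacking Arfgap1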
Target sequence (Q62848 whole entry, looked up): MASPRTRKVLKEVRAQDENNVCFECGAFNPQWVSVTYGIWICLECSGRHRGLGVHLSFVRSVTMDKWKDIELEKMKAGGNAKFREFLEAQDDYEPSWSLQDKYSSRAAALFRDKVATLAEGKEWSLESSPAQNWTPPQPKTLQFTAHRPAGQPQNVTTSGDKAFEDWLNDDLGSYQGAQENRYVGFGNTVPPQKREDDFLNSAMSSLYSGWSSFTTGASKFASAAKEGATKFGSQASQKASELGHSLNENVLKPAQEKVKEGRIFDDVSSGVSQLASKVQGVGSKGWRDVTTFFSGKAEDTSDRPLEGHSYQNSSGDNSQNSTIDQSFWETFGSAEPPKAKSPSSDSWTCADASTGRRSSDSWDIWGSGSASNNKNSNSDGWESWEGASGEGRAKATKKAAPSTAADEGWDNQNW
The depositor's hits bear a star; nt = no result given. Sampled rows, rich in hits. Any-hit rate of the full collection: about 1.9%.

SMILES	Efflux pump inh	Rtt109 HAT inh	FGF22 binding	ASAP1 inh	ARFGAP1 inh	ARFGAP1 inh conf
O=C(Nc1nc(-c2ccccc2)cs1)c1cccnc1	0	12	nt	-2	0	nt
O=Nc1c(-c2cccc([N+](=O)[O-])c2)nc2ncccn12	1	nt	0	-13	26*	-10
C[C@H](NC(=O)C[C@H]1CC[C@H]2[C@H](COc3ccc(NS(=O)(=O)c4ccc(Cl)cc4)cc3C(=O)N2C)O1)c1ccccc1	nt	nt	0	nt	nt	nt
O=C(N/N=C/c1ccc(Cl)cc1)C(=O)N1CCCCCC1	0	nt	0	3	25*	-6
COc1cc(NC(=O)Cc2ccc([N+](=O)[O-])cc2)c(C(=O)O)cc1OC	0	1	0	1	5	nt
CCN(c1ccc(OC)cc1)S(=O)(=O)c1nnc(NC(=O)COc2ccc(F)cc2)s1	0	-21	0	-7	-2	nt
CN(Cc1ccccc1)C(=O)c1nc[nH]c1C(=O)N(C)Cc1ccccc1	0	-5	0	4	27*	-4
C=CCn1c(SCCOc2ccccc2)nnc1C(C)NC(=O)c1ccccc1 (stereo unspecified)	0	13	nt	7	10	nt
CCCN(CCC)CCNC(=O)c1cc2c(-c3ccc(Cl)cc3)nn(C)c2s1	0	34	0	7	28*	6
CC(C(=O)N1CCCCC1)N(C)CC(=O)Nc1ccc(F)c(F)c1F (stereo unspecified)	nt	nt	nt	0	26*	5
Cc1c(C(=O)/C=C/N(C)C)nnn1-c1ccc(Cl)cc1Cl	0	12	0	-20	-5	nt
Cc1cccc(OCC(=O)OC2CCN(C)CC2)c1	0	6	nt	-4	26*	0
CC(C)(C)c1cc[n+](-c2nc([O-])sc2C=O)cc1	0	nt	0	-3	27*	0
O=S(=O)(/N=C(/Nc1nc2ccccc2s1)c1ccccc1)c1ccc(F)cc1	nt	7	nt	3	-5	nt
Nc1ccc2nc(-c3cccs3)[nH]c2c1	0	1	0	3	8	nt
OCCOCCNc1ncnc2sc(-c3ccccc3)cc12	0	15	nt	3	36*	1
Cc1cccc(NC(=O)CCC2CCN(C(=O)C3CC=CCC3)CC2)c1 (stereo unspecified)	1	3	0	4	9	nt
Cc1nc(CSc2ccc(Cl)cc2)cc(N2CC(C)OC(C)C2)n1 (stereo unspecified)	0	-5	0	-10	25*	5
COc1ccc(C(=O)Cn2c(Cl)nc3c2c(=O)n(C)c(=O)n3C)cc1	0	-5	0	-4	-4	nt
CCOC(=O)[C@H]1O[C@@H]1C(=O)N[C@@H](CC(C)C)C(=O)NCCC(C)C	0	7	nt	nt	nt	nt
COc1ccc(Cl)c(-c2cc(C(=O)Nc3ccccc3)[nH]n2)c1	nt	nt	0	14	25*	11
O=C(CSc1nnc(Nc2ccccc2)s1)NC1CCCC1	0	-8	0	16	26*	-4
CNC(=O)c1c(NC(=O)c2ccc(S(=O)(=O)N3CC(C)OC(C)C3)cc2)sc2c1CCN(C(C)C)C2 (stereo unspecified)	0	-10	0	1	26*	3
CO[C@@H]1CN(C)C(=O)c2ccc(NC(C)=O)cc2OC[C@H](C)NC[C@H]1C	nt	nt	0	nt	nt	nt
Oc1ccc(NC(=S)N=Nc2c(O)[nH]c3ccc(Br)cc23)cc1	nt	19	0	7	29*	24
SMILES	Efflux pump inh	Rtt109 HAT inh	FGF22 binding	ASAP1 inh	ARFGAP1 inh	ARFGAP1 inh conf
NC(=O)c1ccc(N=C2C(=O)Nc3ccc([N+](=O)[O-])cc32)cc1	0	16	0	40*	37*	9
O=C(COC(=O)C12CC3CC(CC(C3)C1)C2)N1CCN(S(=O)(=O)c2ccccc2)CC1	0	4	nt	-10	29*	3
Cc1cc(C)c(S(=O)(=O)N2CC=C(c3ccccc3)CC2)c(C)c1	0	-3	0	7	-3	nt
COC(=O)[C@H]1[C@H]2C[C@@H]3c4[nH]c5cc(OC)ccc5c4CCN3C[C@H]2C[C@@H](OC(=O)c2cc(OC)c(OC)c(OC)c2)[C@@H]1OC	0	-4	0	6	28*	3
COc1cccc(/C=N/NC(=O)c2ccc(-c3ccccc3)cc2)c1O	0	-4	nt	-3	37*	30*
CC1CN(C(=O)COC(=O)c2ccccc2O)CC(C)O1 (stereo unspecified)	0	16	0	-1	12	nt
Oc1ccc(C=NNc2nc3ccccc3s2)c(O)c1	nt	1	nt	-3	30*	11
Cc1ccc(C(=O)N2CCC3(CC2)Oc2ccc(F)cc2C(=O)C32CC(c3ccc(Cl)cc3)=NO2)s1 (stereo unspecified)	0	0	0	-1	-11	nt
COC(=O)C1=C(C)N(Cc2ccccc2C(F)(F)F)C(=NCc2ccccc2)NC1c1ccc(C(F)(F)F)cc1 (stereo unspecified)	nt	nt	0	3	25*	11
O=C1NC(c2ccccc2)=C(c2nc3ccccc3s2)C(c2ccc(F)cc2)N1 (stereo unspecified)	0	4	nt	11	32*	2
CN(C)c1c(N)c(=O)oc2ccccc12	0	-2	0	2	4	nt
COc1nnc(-c2ccc(N3CCOCC3)c(NC(=O)c3ccccc3)c2)c2ccccc12	0	10	nt	1	41*	3
Cc1ccc(CS(=O)(=O)Cc2ccc(C(=O)NCc3ccco3)o2)cc1	0	-14	0	1	-4	nt
COc1ccccc1NC(=O)CSc1nc(=O)n2cc(C)ccc2n1	0	-3	0	0	31*	23
O=[N+]([O-])c1cccc(/C=C/c2nc3ccc([N+](=O)[O-])cc3[nH]2)c1	0	-13	nt	7	25*	26*
Cc1ccc(S(=O)(=O)/N=C2/NC(=O)/C(=C\c3cc(Br)cc(Br)c3O)S2)cc1	0	34	nt	nt	nt	nt
O=C(c1cc2ccccc2o1)N1CCN(Cc2nc3ccccc3s2)CC1	nt	nt	0	11	26*	-2
Cc1ccc2nc(SCC(=O)Nc3cccc(Cl)c3)nc(=O)n2c1	0	-11	0	17	31*	50*
O=C1CC(c2ccccc2)Oc2ccc(Cl)cc21 (stereo unspecified)	nt	-3	0	3	-15	nt
O=C(Nc1ccc2ccccc2c1)c1cccc([N+](=O)[O-])c1	0	1	0	5	15	nt
O=C(Nc1nc(-c2cccc3ccccc23)cs1)c1ccc2c(c1)S(=O)(=O)c1ccccc1C2=O	0	-2	0	-8	34*	0
CC(C)Cn1c(N)c(C(=O)COC(=O)c2ccc(O)cc2)c(=O)n(C)c1=O	0	-1	0	10	-5	nt
COc1nnc(-c2ccc(N3CCOCC3)c(NC(C)=O)c2)c2ccccc12	0	0	nt	4	-10	nt
CCN(CC)S(=O)(=O)c1cccc(-c2nnc(SCC(=O)N3CCC(C(=O)O)CC3)n2N)c1	0	nt	0	-9	6	nt

High-throughput results as filed in PubChem.
